Consider seven compounds from paper PMC7617399 (Nature microbiology, 2016).

Like-named read-outs stand apart in the source and are kept apart here.

For one data set, the target named is ORF57-UAP56 interaction (Homo sapiens, UniProt Q13838). In words: Co-immunoprecipitation of ORF57 with UAP56. In kind it is cell-based, KSHV / human. Conditions: nucleotide added to HEK-293T lysates (1.25 mM or concentration series). In short, it runs like this:
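1×10^6 HEK-293T transfected with 1 μg ORF57-GFP or GFP plasmid (Lipofectamine), lysed after 24 h on ice for 20 min in modified RIPA (50 mM Tris/HCl, 150 mM NaCl, 1% NP40-alternative, pH 7.6) plus RNase A. Lysate clarified, pre-cleared on protein A for 2 h at 4°C, pulled down on GFP-trap beads with ATP, ADP or ATPγS for 2.5 h at 4°C. Western blot.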

In the next data set the target is recombinant GST-UAP56 (Homo sapiens, UniProt Q13838). The data set is described as follows: Microscale thermophoresis binding to UAP56. To be noted: read-out: KD (microscale thermophoresis); FITC-labelled GST-UAP56, 37°C. In short, it runs like this:
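GST-UAP56 FITC-labelled, desalted into 20 mM HEPES pH 7.4 with 2 mM MgCl2, used at 100–500 nM. Titrated with test compound in a 1:1 serial dilution from 4.5 mM, final DMSO 20% (v/v). LED power 10–60%, 37°C. KD fitted in thermophoresis mode. Biological replicates.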

Data set [1] deals with KSHV latent nuclear antigen (LANA). In words: LANA immunoblotting. The class given is cell-based. Conditions: immunoblot, range of concentrations.
Data set [2] deals with TREx BCBL1-Rta cells. In words: Apoptosis assay. The class given is cell-based, human. Conditions: 72 h, CCT018159 at 2.5 μM. The method in brief: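 TREx BCBL1-Rta cells exposed to DMSO or test compound for 72 h, washed, then incubated in HEPES buffer with Annexin-V-fluorescein plus propidium iodide to mark apoptotic and necrotic cells. Analysis by flow cytometry. Biological replicates.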

Data set [3] has as its target purified recombinant UAP56 (GST-UAP56) (Homo sapiens, UniProt Q13838). The data set is described as follows: UAP56 ATPase assay. The class given is biochemical. The method in brief: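 2.5 μM GST-UAP56 (E. coli BL-21, glutathione-eluted, buffer-exchanged) with 50 μM yeast tRNA, 35 μM ATP, 2 mM MgCl2, 50 mM KCl, 50 mM Tris/HCl pH 7.6. Screening at 100 μM final compound. IC50 series delivered in DMSO (1% of reaction). 37°C, 30 min, remaining ATP read by Kinase-Glo luminescence. Biological replicates.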

The test system of data set [4] is HSV-1. In words: Infectious HSV-1 virion production. In kind it is cell-based.
Data set [5] concerns the target ADP-bound purified recombinant UAP56 (Homo sapiens, UniProt Q13838). The data set is described as follows: ADP displacement assay. In kind it is binding. In short, it runs like this:
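Pre-formed ADP-bound enzyme: 5 μM GST-UAP56 (E. coli BL-21) run with 5 μM ATP for 30 min under ATPase-assay buffer conditions. Leftover ATP depleted with ADP-Glo reagent, then test compound added at rising concentrations and incubated 37°C for 30 min. Freed ADP converted to ATP and read by luminescence. n = 3 biological replicates.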

Data set [6] concerns TREx BCBL1-Rta cells. In words: MTS cell viability assay, TREx BCBL1-Rta. Conditions: TREx BCBL1-Rta, MTS, mean ± s.e.m. In kind it is cell-based, human. The method in brief:
(§1)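 MTS assay: TREx BCBL1-Rta plated at 1×10^6 cells/ml and treated at once with test compound in DMSO (0.1% of volume, also added to controls). Viability read at 24 and 72 h. Biological replicates.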

For data set [7], the system named is ORF57-mediated ORF47 mRNA stabilization and export in HEK-293T cells. In words: Viral mRNA export assay. In kind it is cell-based, KSHV. Conditions: 2.5 μM, 18 h. The method in brief:
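HEK-293T co-transfected with GFP or ORF57-GFP plus an intronless ORF47 reporter, then exposed to DMSO or test compound for 18 h. RNA taken from whole-cell and cytoplasmic fractions. ORF47 measured by qRT-PCR, normalised to GAPDH, ΔΔCT. n = 3, unpaired t test.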

The target of another data set is HSP90. To be noted: read-out: Ki (HSP90); reported value; cited from earlier work.
The subject of the next data set is KSHV. In words: Infectious KSHV virion production. In kind it is cell-based. To be noted: 2.5 μM, supernatant 72 h after induction. In short, it runs like this: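 0.8×10^6 TREx BCBL1-Rta cells reactivated with 2 μg/ml doxycycline and treated with test compound or DMSO. Supernatants filtered at 72 h and used 1:1 on 1×10^6 HEK-293T. At 24 h post-infection, TRIzol RNA assayed by qRT-PCR for viral mRNA, normalised to GAPDH, shown as fold change against DMSO.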

For the next data set, the system named is HEK-293T cells. The data set is described as follows: MTS cell viability assay, HEK-293T. In kind it is cell-based, human. In short, it runs like this:
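MTS assay: HEK-293T plated at 0.5×10^6 cells/ml 24 h ahead, then given test compound in DMSO (0.1% of volume, also added to controls). Readings normalised to DMSO wells, n = 5. CC50 from four-parameter variable-slope non-linear regression.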

In the next data set the target is hTREX-UAP56 interaction (Homo sapiens, UniProt Q13838). The data set is described as follows: Co-immunoprecipitation of endogenous hTREX with UAP56. The class given is cell-based. To be noted: up to 0.5 mM added to the lysate.
Another data set deals with HCMV. The data set is described as follows: Infectious HCMV virion production. In kind it is cell-based.
Data set [8] has as its system HSV-1. The data set is described as follows: HSV-1 plaque assay after primary infection. Conditions: increasing concentrations, HFF cells. In kind it is cell-based. The method in brief:
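HFF (2×10^5) infected with HSV-1 at MOI 0.001 for 1 h and washed twice in PBS. Cells then overlaid with plaque agar (growth medium 1:1 with 2% agarose, 37°C) holding test compound or DMSO (0.1% final). Agarose lifted at 96 h, cells fixed 10 min in 4% paraformaldehyde, stained with 0.5% crystal violet, plaques counted by eye. Lysis also imaged directly.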

The test system of data set [9] is ORF57-mediated nuclear retention of cellular bulk mRNA in HEK-293T cells. In words: Fluorescence in situ hybridization of poly. The class given is cell-based, human. Conditions: ORF57-GFP expressing HEK-293T, 24 h treatment. In short, it runs like this: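 HEK-293T transfected with GFP or ORF57-GFP for 6 h, then DMSO or test compound for 24 h. Poly(A) RNA detected with 5′ Alexa Fluor 546-labelled oligo dT(70) probe, nuclei stained with DAPI, confocal imaging. Cells showing nuclear mRNA retention counted. 4 independent experiments.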

Data set [10] has as its system KSHV minor capsid protein (mCP) expression in TREx BCBL1-Rta cells. In words: Viral late protein mCP expression. In kind it is cell-based. To be noted: for EC50: read-out: EC50 24 h (μM) (mCP expression).
Data set [11] concerns KSHV viral load in TREx BCBL1-Rta cells. The data set is described as follows: KSHV replication assay. The class given is cell-based. Conditions: for EC50: read-out: EC50 72 h (μM) (Viral load).
A short description of data set [12]: MTS cell viability assay, TREx BCBL1-Rta. In kind it is cell-based, human. To be noted: human, TREx BCBL1-Rta cells. In short, it runs like this:
as §1

Where [13] appears, read: reactivated TREx BCBL1-Rta, 72 h, qPCR, mean ± s.e.m.

Sequence of ORF57-UAP56 interaction (P82979 2-210): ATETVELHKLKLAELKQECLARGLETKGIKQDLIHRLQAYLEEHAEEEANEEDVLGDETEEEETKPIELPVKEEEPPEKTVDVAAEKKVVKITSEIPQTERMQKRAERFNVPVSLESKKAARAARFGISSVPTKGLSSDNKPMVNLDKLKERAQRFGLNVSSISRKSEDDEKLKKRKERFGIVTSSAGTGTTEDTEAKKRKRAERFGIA
Sequence of ORF57-UAP56 interaction (Q13838 2-428): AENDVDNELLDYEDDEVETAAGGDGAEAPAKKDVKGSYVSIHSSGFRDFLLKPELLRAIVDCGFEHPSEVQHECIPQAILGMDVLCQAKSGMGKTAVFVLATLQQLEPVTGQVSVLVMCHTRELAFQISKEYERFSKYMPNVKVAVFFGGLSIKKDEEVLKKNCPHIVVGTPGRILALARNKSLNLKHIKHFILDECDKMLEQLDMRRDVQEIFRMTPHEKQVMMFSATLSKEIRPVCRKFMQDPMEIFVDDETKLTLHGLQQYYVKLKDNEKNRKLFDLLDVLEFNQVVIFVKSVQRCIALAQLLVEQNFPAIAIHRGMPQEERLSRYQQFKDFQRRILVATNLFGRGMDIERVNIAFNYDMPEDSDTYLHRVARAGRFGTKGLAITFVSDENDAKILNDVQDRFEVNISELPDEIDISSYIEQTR
Sequence of purified recombinant UAP56 (GST-UAP56) (Q13838 whole entry): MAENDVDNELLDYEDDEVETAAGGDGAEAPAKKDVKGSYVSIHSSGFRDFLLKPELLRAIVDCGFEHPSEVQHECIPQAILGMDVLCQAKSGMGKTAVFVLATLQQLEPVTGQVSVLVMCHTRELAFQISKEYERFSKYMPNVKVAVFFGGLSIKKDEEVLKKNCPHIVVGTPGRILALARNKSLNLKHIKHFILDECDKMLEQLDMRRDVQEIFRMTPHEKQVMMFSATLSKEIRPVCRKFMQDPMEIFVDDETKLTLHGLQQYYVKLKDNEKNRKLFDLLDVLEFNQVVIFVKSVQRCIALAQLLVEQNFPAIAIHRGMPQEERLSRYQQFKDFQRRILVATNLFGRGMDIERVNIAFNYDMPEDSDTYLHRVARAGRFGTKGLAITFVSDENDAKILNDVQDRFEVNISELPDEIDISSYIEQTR
Sequence of ADP-bound purified recombinant UAP56 (Q13838 whole entry): as above
Sequence of recombinant GST-UAP56 (Q13838 whole entry): as above
Sequence of hTREX-UAP56 interaction (Q13838 2-428): as the sequence (Q13838 2-428) above
Sequence of hTREX-UAP56 interaction (P82979 2-210, further chain): as the sequence (P82979 2-210) above

Turning to `Nc1ncnc2c1ncn2[C@@H]1O[C@H](COP(=O)(O)OP(=O)(O)O)[C@@H](O)[C@H]1O` [ADP], the “effect of nucleotide on ORF57-UAP56/hTREX interaction” value on ORF57-UAP56 interaction was “disrupted”.

Regarding `Nc1ncnc2c1ncn2[C@@H]1O[C@H](COP(=O)(O)OP(=O)(O)OP(=O)(O)O)[C@@H](O)[C@H]1O` [ATP], the dissociation constant (Kd) at recombinant GST-UAP56 worked out at 30.1 ± 4.5 µM. Further, on ORF57-UAP56 interaction, the “effect of nucleotide on ORF57-UAP56/hTREX interaction” value is given as “enhanced”.

As for `Nc1ncnc2c1ncn2[C@@H]1O[C@H](CO[P@](=O)(O)O[P@](=O)(O)O[P@@](=O)(O)S)[C@@H](O)[C@H]1O` [ATPγS, Adenosine 5′-O-(3-thio)triphosphate], the “effect of nucleotide on ORF57-UAP56/hTREX interaction” value at ORF57-UAP56 interaction was “significantly inhibited”.

`CCc1cc(-c2n[nH]c(C)c2-c2ccc3c(c2)OCCO3)c(O)cc1O` [CCT018159]: the LANA degradation result in data set [1] is recorded as “no LANA degradation”. Further, the apoptosis result in the data set on TREx BCBL1-Rta cells [2] was “no increase in apoptosis”. In [3] (at 100 μM (compound screening)), the “reduction of UAP56 activity” value was above 70%. For the same compound, the “reduction in infected cells (HSV-1 re-infection)” value is listed as 50% in the data set with HSV-1 [4] (2.5 μM) and 95% in the data set with HSV-1 [4] (5 μM). Also, the “mode of inhibition (ADP displacement)” value in [5] (ADP-bound UAP56, increasing concentrations) is recorded as “ATP/ADP-competitive inhibitor”. Further, the IC50 in data set [5] (read-out: IC50 (ADP displacement)) was around 60 µM. In addition, the Kd at recombinant GST-UAP56 amounted to 76 ± 3.8 µM. Besides, the CC50 with TREx BCBL1-Rta cells [6] (read-out: CC50 24 h (μM) (Cell viability), 24 h) worked out at 21.1 ± 1.6 µM; in the data set with TREx BCBL1-Rta cells [6] (read-out: CC50 72 h (μM) (Cell viability), 72 h), 16.6 ± 1.1 µM. The “effect on ORF57-mediated ORF47 mRNA stabilization and export” value in data set [7] is reported as “abolished”. The Ki on HSP90 was 1.8 ± 0.3 µM. Further, the “reduction of viral mRNA in re-infected cells versus controls” value in the data set on KSHV came to 80%. In addition, the non-cytotoxic concentrations in the data set with HEK-293T cells is below 15 µM. Besides, at hTREX-UAP56 interaction, the “effect on hTREX-UAP56 interaction” value is recorded as “did not inhibit”. Further, the “reduction of HCMV virion production” value in the data set on HCMV (1 μM) is on record as 50%; with HCMV (2.5 μM), “over 99%”. In addition, in the data set on HSV-1 [8], the “cell lysis, plaque size and plaque number” value is recorded as “dramatically decreased”. Further, the “effect on ORF57-mediated nuclear retention of poly(A) RNA” value in [9] was “nuclear retention was lost”. The mCP expression entry in data set [10] (at 2.5 μM) is “marked reduction”. In addition, in [10] (immunoblot), the “concentrations at which mCP inhibition occurred” value is 1 to 2.5 µM. The EC50 was determined as 0.6 ± 0.1 µM in [10] (reactivated TREx BCBL1-Rta, 24 h, mean ± s.e.m.) and 1.1 ± 0.1 µM in [11] (setting [13]). Also, the “potency of antiviral effect relative to IC50 on purified UAP56” value in data set [11] (discussion) is on record as 30 fold. In addition, the “concentration of antiviral effect” value in data set [11] (discussion, assay not specified) is on record as “around 2 μM”.

Consider `CCc1cc(-c2n[nH]c(C)c2-c2ccc(OC)cc2)c(O)cc1O` [Cmpd. 3, 4-Ethyl-6-(4-(4-methoxyphenyl)-3-methyl-1H-pyrazol-5-yl)benzene-1,3-diol], for which, in [3], the IC50 came out at 88.7 ± 7.9 µM. In addition, in [12], the CC50 at 24 h was found to be 27.9 ± 2.7 µM and half-maximal cytotoxicity (CC50 at 72 h) was put at 14.7 ± 0.5 µM. For the same compound, the EC50 in data set [10] (Human gammaherpesvirus 8, 24 h) worked out at 2.4 ± 0.4 µM. Also, the half-maximal effective concentration (EC50) in data set [11] (Human gammaherpesvirus 8, 72 h) was found to be 2.7 ± 0.2 µM.

With `CCc1cc(-c2n[nH]c(C(=O)O)c2-c2ccc(OC)cc2)c(O)cc1O` [Cmpd. 4, 3-(5-Ethyl-2,4-dihydroxyphenyl)-4-(4-methoxyphenyl)-1H-pyrazole-5-carboxylic acid], the concentration for half-maximal inhibition (IC50) in data set [3] was above 1000 µM. Also, in data set [12], the CC50 at 24 h is around 820 µM and the CC50 at 72 h was above 1000 µM. Besides, the EC50 in data set [10] (Human gammaherpesvirus 8, 24 h) was above 1000 µM. Further, the EC50 in data set [11] (Human gammaherpesvirus 8, 72 h) came out at 138 ± 45.2 µM.

For the compound `CO[C@H]1/C=C\C=C(/C)C(=O)NC2=CC(=O)C(NCCN(C)C)=C(C[C@@H](C)C[C@H](OC)[C@H](O)[C@@H](C)/C=C(\C)[C@@H]1OC(N)=O)C2=O` [Compound 17-DMAG], the LANA degradation result in data set [1] is given as “enhanced”. In addition, the apoptosis entry in the data set with TREx BCBL1-Rta cells [2] was “increased levels of apoptosis and necrosis”. Also, the “UAP56 ATPase inhibition” value in data set [3] (Supplementary Fig. 2a) is given as “no UAP56 ATPase inhibition”. Further, the “effect on ORF57-mediated nuclear retention of poly(A) RNA” value in data set [9] is “failed to relieve”. In [11] (setting [13]), the EC50 turned out to be 0.04 ± 0.01 µM.
